# Assay results published in PMC3321547 (Biochemistry, 2009).
# “Also recorded” adds a separate entry of the source.
# Assays:
# kinesin head domains = conditions: ref [6], cited from earlier work
# [1] = Sedimentation of single constructs, 25 mM KCl; format: physicochemical; conditions: A25 buffer, 0.1 mM ATP, 4 °C
# DKH412 [2] = assay: Inhibition of basal steady state ATPase of DKH412 head dimer; format: biochemical, Drosophila; conditions: no added KCl, 7 µM DKH412 monomer
# K346SC = assay: Inhibition of basal ATPase of artificial dimer K346SC; format: biochemical, Drosophila; conditions: read-out: Kd, inhibition of basal ATPase; 6 µM K346SC monomer (Fig. 3C)
# In short: (§1)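 Heads were Drosophila kinesin residues 1–346 (for the artificial dimer, fused via a TSGG linker to the GCN4-p1 coiled coil) or 1–357. Basal ATPase was run at 25 °C in A25 buffer (pH 6.9) with […], 2 mM PEP and 0.25 mM NADH, coupled to PK/LDH, KCl as indicated. A340 was read, with turbidity correction where needed. Tail-peptide titrations were fit to the quadratic mutual-depletion equation.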
# K357SC = assay: Inhibition of artificial dimer K357SC; format: biochemical, Drosophila; conditions: not shown
# DKH357 = assay: Inhibition of basal ATPase of monomeric DKH357; format: biochemical, Drosophila; conditions: 13.3 µM DKH357
# In short: as §1
# DKH412 [3] = assay: Inhibition of mADP release; format: biochemical, Drosophila
# DKH346 = assay: Inhibition of basal ATPase of monomeric DKH346; format: biochemical, Drosophila; conditions: 6.8 µM DKH346 (Fig. 3C)
# In short: as §1
molecule,measurement,setting,value
Nc1ncnc2c1ncn2[C@@H]1O[C@H](COP(=O)(O)OP(=O)(O)O)[C@@H](O)[C@H]1O [ADP],rate of release as ADP,kinesin head domains; basal,~ 0.01 s^−1
Nc1ncnc2c1ncn2[C@@H]1O[C@H](COP(=O)(O)OP(=O)(O)OP(=O)(O)O)[C@@H](O)[C@H]1O [ATP],Km,"kinesin head domains; read-out: KM for ATP, basal ATPase, absence of MTs",~2.5 nM
same,net ATP binding and hydrolysis rate,kinesin head domains,≥ 4e+06 M⁻¹ s⁻¹
DKH412: residues 1 to 412 of Drosophila kinesin with C-terminal HisTag; dimeric head construct,"s20,w, centrifuged alone",[1],5.2 S
"NF910-952: monomeric Drosophila kinesin tail peptide, residues 910-952, non-fusion version obtained by thrombin cleavage",stoichiometry of inhibition of basal ATPase,DKH412 [2],1 tail peptide per two head peptides
same,Kd,K346SC,330 nM
same,stoichiometry of inhibition of K357SC,K357SC,half-site stoichiometry
same,inhibition of monomeric DKH357 (in words),DKH357,only weakly inhibits; also recorded: not strongly inhibited
same,maximum extent of inhibition of mADP release,"DKH412 [3]; 50 mM KCl, 25 °C, pH 6.9, 0.2 µM DKH412",75%
same,maximum inhibition of mADP release,"DKH412 [3]; no added KCl, A25 buffer pH 6.9, 25 °C, 0.2 µM DKH412",over 80%
same,inhibition of monomeric DKH346 (in words),DKH346,only poorly inhibited
